CYP2C9 activ: increases human cytochrome P450 2C9 activity; P11712; recombinant CYP2C9, luciferin-H conversion, luminescence; hits give high values; factor 1 = untreated enzyme, 0 = blocked; activation factor at 5 µM; 1.4% of 96,000 active; AID 1024;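 active = activation factor of 2 or more for CYP2C9 at a 5 µM dose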
Cav32 inh: human Cav3.2 channel inhibition, primary screen | B-score at 10 µM | AID 449739 | Cav3.2-expressing cells, Fluo-4 calcium fluorescence FDSS; hits give low values | 4% of 100,000 active | O95180;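 active = single-dose well whose peak fluorescence ratio is a statistical outlier from its plate by either plate-standardised score or position-corrected B-score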
Target sequence (O95180 whole entry, looked up): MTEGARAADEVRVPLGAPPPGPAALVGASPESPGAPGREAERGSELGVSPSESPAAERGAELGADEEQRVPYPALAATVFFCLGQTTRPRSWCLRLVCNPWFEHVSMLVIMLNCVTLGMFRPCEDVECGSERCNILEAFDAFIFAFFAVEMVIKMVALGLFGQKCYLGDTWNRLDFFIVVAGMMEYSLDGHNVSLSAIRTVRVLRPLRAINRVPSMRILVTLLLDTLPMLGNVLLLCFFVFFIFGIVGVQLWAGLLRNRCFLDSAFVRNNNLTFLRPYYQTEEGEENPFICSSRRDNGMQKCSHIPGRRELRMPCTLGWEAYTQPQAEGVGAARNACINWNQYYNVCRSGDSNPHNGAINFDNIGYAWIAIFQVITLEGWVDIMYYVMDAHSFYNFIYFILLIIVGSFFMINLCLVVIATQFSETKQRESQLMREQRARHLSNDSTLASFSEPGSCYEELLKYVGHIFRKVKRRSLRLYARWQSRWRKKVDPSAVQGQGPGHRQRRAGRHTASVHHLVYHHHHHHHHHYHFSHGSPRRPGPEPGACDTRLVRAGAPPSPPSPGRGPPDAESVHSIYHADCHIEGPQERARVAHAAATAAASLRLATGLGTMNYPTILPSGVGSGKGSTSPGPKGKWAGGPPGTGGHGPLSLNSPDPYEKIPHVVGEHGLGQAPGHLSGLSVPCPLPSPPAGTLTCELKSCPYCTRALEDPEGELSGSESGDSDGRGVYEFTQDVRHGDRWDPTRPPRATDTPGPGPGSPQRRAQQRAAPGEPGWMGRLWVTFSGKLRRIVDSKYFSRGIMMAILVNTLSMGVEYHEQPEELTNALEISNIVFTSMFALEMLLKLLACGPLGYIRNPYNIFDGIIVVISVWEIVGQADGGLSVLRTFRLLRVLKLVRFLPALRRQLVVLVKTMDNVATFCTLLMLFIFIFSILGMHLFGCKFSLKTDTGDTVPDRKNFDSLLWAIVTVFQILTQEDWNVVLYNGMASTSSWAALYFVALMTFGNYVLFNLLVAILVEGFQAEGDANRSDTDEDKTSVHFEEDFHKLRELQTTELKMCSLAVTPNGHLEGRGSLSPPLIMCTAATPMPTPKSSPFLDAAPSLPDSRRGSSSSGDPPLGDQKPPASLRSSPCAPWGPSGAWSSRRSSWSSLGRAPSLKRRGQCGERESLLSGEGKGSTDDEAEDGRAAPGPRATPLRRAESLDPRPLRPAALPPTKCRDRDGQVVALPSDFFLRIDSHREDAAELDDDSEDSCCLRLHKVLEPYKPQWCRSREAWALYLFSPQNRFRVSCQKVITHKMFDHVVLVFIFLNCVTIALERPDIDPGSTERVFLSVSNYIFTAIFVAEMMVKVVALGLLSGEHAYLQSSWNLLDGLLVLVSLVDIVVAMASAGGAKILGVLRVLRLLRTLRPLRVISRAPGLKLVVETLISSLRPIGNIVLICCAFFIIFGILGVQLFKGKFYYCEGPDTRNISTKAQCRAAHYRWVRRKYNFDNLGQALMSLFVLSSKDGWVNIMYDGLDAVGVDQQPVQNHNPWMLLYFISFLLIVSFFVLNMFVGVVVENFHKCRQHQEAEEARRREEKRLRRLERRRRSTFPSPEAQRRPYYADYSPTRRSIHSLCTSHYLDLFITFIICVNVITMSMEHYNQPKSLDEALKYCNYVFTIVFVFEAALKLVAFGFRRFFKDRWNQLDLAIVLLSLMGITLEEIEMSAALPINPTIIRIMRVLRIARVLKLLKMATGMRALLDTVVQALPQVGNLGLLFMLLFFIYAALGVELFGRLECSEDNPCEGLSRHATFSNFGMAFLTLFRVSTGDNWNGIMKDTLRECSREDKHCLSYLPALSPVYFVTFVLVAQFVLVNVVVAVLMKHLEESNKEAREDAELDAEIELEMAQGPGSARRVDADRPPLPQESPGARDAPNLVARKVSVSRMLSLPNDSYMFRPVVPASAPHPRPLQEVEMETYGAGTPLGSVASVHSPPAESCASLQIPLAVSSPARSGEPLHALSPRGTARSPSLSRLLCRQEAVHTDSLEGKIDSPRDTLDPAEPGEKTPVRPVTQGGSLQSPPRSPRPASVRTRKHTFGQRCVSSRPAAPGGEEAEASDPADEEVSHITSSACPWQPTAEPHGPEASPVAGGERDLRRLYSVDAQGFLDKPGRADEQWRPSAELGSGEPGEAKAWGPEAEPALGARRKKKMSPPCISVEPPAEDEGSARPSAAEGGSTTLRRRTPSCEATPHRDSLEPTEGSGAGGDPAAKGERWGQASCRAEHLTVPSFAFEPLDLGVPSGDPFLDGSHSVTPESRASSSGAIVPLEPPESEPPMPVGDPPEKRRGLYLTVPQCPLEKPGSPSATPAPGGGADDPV
CYP2C19 act: increases human CYP2C19 enzyme activity; P33261; recombinant CYP2C19, luciferin-H EGE luminescence; hits give high values; 0 = fully inhibited enzyme, 1 = untreated enzyme; activation factor at 5 µM; 96,000 tested, under 10 active;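 active = activation factor of at least 2 at 5 µM in the primary screen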
HIV Rev-RRE inh: HIV Rev-RRE protein-RNA interaction inhibition; Rev peptide-RRE RNA binding, FRET; inhibition, % at 8 µM; 0.79% of 97,000 active; P05866; AID 704;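 active = inhibition above the screen-wide mean plus 3 SD, cut at about 35% in these data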
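Test system: Cy5-tagged RRE RNA duplex with fluorescein-tagged Rev peptide | Read-out: % inhibition of FRET ratio versus controls | Probe or stimulus: Labelled Rev peptide | Incubation: 5 min RNA-compound premix plus 15 min binding step, 25 °C | Technique: FRET fluorescence readout | Benchmarks: DMSO low control, neomycin B high control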
CYP2C9 inh: human CYP2C9 inhibition; inhibition, % at 5 µM; CYP2C9 Supersomes, luciferin-H conversion, luminescence; 20% of 96,000 active; AID 777;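 active = blocking of liver enzyme CYP2C9 beyond about 50% at 5 µM, limit read from the data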
CYP2C19 inh: blocks human cytochrome P450 2C19 | P33261 | CYP2C19 Supersomes, luciferin-H EGE luminescence, 30 min | inhibition, % at 5 µM | 21% of 96,000 active;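 active = CYP2C19 inhibition above a set limit at 5 µM in the primary screen, cut at about 50% in these data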
Large screens that a line does not name were inactive; [ ] = dose if it differs, or a comment. Hits are enriched below; roughly 27% of the tested compounds scored in any of these assays.

CCOc1c(CNCCN2CCOCC2)cccc1OC	none
CCSc1nc2ccccc2n1Cc1nc(N)nc(N(C)C)n1	CYP2C9 inh 66, CYP2C19 inh 90
CCCc1[nH]c(=O)c(C#N)c2c1CCCC2	none
CCOC(=O)c1cnn(-c2cc(C)nc3c(-c4ccccc4)c(C)nn23)c1N	none
CC(C)(C)n1nnnc1C(c1cccs1)N1CCCC2(CCCCC2)C1 (stereo not given)	none (no result: CYP2C9 activ, CYP2C19 act, CYP2C9 inh, CYP2C19 inh)
CCC(C)(C(=O)Nc1ccc2c(c1)OCCO2)N(C(C)=O)c1ccc(C(N)=O)cc1 (stereo not given)	none
Cc1cc(NC(=O)CSc2nccn2-c2ccc(Cl)cc2)no1	CYP2C9 inh 54, CYP2C19 inh 81
Cn1c(=O)n(CC(=O)OCc2ccccc2)c(=O)c2c1nc1n2CCCN1C1CCCCC1	none (no result: CYP2C9 activ, CYP2C19 act, CYP2C9 inh, CYP2C19 inh)
COc1cccc(C(=O)N2CCN(Cc3ccccc3C(F)(F)F)CC2)c1	CYP2C19 inh 95
CCOC(=O)c1nn(-c2cccc(Cl)c2)c(C)c1C(C)=O	CYP2C9 inh 64, CYP2C19 inh 100
Cc1ccc(C)c(N2CCN(C(=O)C3CCN(S(=O)(=O)c4cccc5nsnc45)CC3)CC2)c1	none (no result: Cav32 inh)
CCN(CC)c1ccc(CN(C(=O)c2cc(OC)c(OC)c(OC)c2)C2CCS(=O)(=O)C2)cc1 (stereo not given)	none
CC(C)(C)NC(=O)CN(C(=O)CS(=O)CC(=O)Nc1ccc(F)cc1)c1ccc(F)c(Cl)c1 (stereo not given)	CYP2C9 inh 88.6
CSc1nnc(-c2sc3cc(Cl)ccc3c2Cl)n1C	CYP2C19 inh 52
Cc1ccc(C2=NC(C)(C)N=C2SCC(=O)Nc2ccc(Cl)cc2)cc1	Cav32 inh -4.7
CCn1cc(SCC(N)=O)c2ccccc21	none (no result: HIV Rev-RRE inh)
CCc1nc(SCC(=O)N2CCN(C(=O)c3ccco3)CC2)c2c3c(sc2n1)CCCC3	CYP2C9 inh 59.0 (no result: HIV Rev-RRE inh)
O=C(NCC(c1cccnc1)N1CCN(c2ccc(F)cc2)CC1)c1ccco1 (stereo not given)	none (no result: CYP2C9 activ, CYP2C19 act, HIV Rev-RRE inh, CYP2C9 inh, CYP2C19 inh)
Cc1cc(C(=O)OCn2nnc3ccccc3c2=O)c(C)n1-c1ccccc1	CYP2C9 inh 84, CYP2C19 inh 78 (no result: Cav32 inh)
CNC(=O)CN(c1ccc2c(c1)OCCO2)S(C)(=O)=O	none
O=C(CNS(=O)(=O)c1ccccc1)N1CCN(c2ccccc2)CC1	none
CCOc1ccccc1C1C2C(=O)N(c3ccccc3)C(=O)C2ON1c1ccccc1 (stereo not given)	CYP2C9 inh 50.7
CCCCCCCCn1c(=O)c(C(=O)OCC)c(O)c2ccccc21	Cav32 inh -7.43, CYP2C9 inh 78.2
CCOC(=O)c1nnc(-c2cccs2)nc1NC(C)C	none
COc1ccc(N=CC2=C(Nc3ccc(OC)cc3)c3c(C)nn(-c4ccccn4)c3CC2)cc1	Cav32 inh -4.2, HIV Rev-RRE inh 87[fluorescence artefact?] (no result: CYP2C9 activ, CYP2C19 act, CYP2C9 inh, CYP2C19 inh)
CC1=CC(C)(C)Nc2ccc(OC(=O)C(Cc3ccccc3)N3C(=O)c4ccccc4C3=O)cc21 (stereo not given)	CYP2C9 inh 55.7
c1ccc(Cn2c(CSc3nnnn3-c3ccccc3)nc3ccccc32)cc1	none
CC1CCN(C(=O)CN2C(=O)C(C)(C)Oc3ccc(C(=O)NC4CCCC4)cc32)CC1	none
CC(/C=N\NC(=O)Cn1c(C)nc2ccccc21)=C\c1ccccc1	none (no result: Cav32 inh)
CSc1nc(-c2ccccc2)[nH]c(=S)c1C(C)=O	CYP2C9 inh 55
CCCN(CCC)c1nc(N)nc(-c2cc(Cl)ccc2OC)n1	CYP2C19 inh 58
O=C(NCCN1CCOCC1)c1ccccc1-c1ccccc1	none
CC1(C)Nc2ccccc2N(CC(=O)N2CCCCC2)C1=O	none
CCCC1(CCC)NC(=O)N(CC(=O)Nc2cccc(OC)c2)C1=O	none
CCN(CC)S(=O)(=O)c1ccc(NC(=O)CSc2cccc[n+]2[O-])cc1	none
CC(C)(C)c1ccc(C(=O)NCc2ccc(Cl)cc2)cc1	none
COc1ccc(NC(C)=O)cc1NC(=O)CCn1c(=O)sc2ccccc21	none (no result: CYP2C9 activ, CYP2C19 act, CYP2C9 inh, CYP2C19 inh)
CSc1ccccc1NC(=O)Nc1ccccc1	CYP2C19 inh 57.7
O=C(Nc1ccccc1C(=O)N/N=C/c1ccc(F)cc1)c1ccccc1Br	none
COc1ccc(C(=O)CSc2cc(C)nc3nc(C)nn23)cc1OC	none (no result: HIV Rev-RRE inh)
CCn1c(SCC(=O)Nc2ccc3c(c2)OCO3)nnc1-c1ccccc1O	CYP2C9 inh 79, CYP2C19 inh 76
CCOc1ccc(NC(=O)CCC(=O)OC)cc1	none
Cc1onc(-c2c(Cl)cccc2Cl)c1C(=O)NCCN1CCOCC1	none
COc1ccc(OC)c(CC(NC(C)=O)C(=O)NC2CCN(c3nc(C)cc(C)c3C#N)CC2)c1 (stereo not given)	none (no result: Cav32 inh, HIV Rev-RRE inh)
C[C@@]12CC(=O)NC1N(C(=O)c1ccccc1)C(c1ccccc1OC(=O)c1ccccc1)C2 (stereo not given in full)	none
O=C(CSc1nc2ccccc2c(=O)[nH]1)c1ccc(O)c(O)c1	CYP2C9 inh 77 (no result: HIV Rev-RRE inh)
O=C(CSc1nc2scc(-c3ccco3)c2c(=O)n1-c1ccccc1)NCC1CCCO1 (stereo not given)	CYP2C9 inh 71, CYP2C19 inh 52
COc1cc(C)c(Cl)c(C)c1S(=O)(=O)NCc1cccnc1	none
CSc1nc(C)cc(OCCNS(=O)(=O)c2ccc(C)cc2)n1	none (no result: CYP2C9 activ, CYP2C19 act, CYP2C9 inh, CYP2C19 inh)
O=C(Nc1ccccc1Cl)C1CCCN(S(=O)(=O)c2ccc(F)cc2)C1 (stereo not given)	CYP2C19 inh 71.3
Cc1cccc2cc(/C=C3\N=C(c4ccccc4)OC3=O)c(N3CCOCC3)nc12	Cav32 inh -5.97
Nc1nc(SCC(=O)Nc2ccccc2Sc2ccc(Cl)cc2)n[nH]1	Cav32 inh -5.9, CYP2C9 inh 99, CYP2C19 inh 100
O=S(=O)(NCc1ccc(F)cc1)c1ccc2c(c1)OCCO2	CYP2C9 activ 2, CYP2C19 inh 60
COc1cc(C(=O)NCCCNc2nc3cc(C)cc(C)c3cc2C#N)cc(OC)c1OC	CYP2C19 inh 57
O=C(c1ccc(Cl)s1)N1CCc2ccccc21	none
O=C(Nc1ccccc1C(=O)N1CCCCC1)C1CCCCC1	CYP2C9 inh 56 (no result: HIV Rev-RRE inh)
O=C1CN=C(Nc2cccc(C(F)(F)F)c2)N1C1CCCC1	CYP2C9 inh 82, CYP2C19 inh 72
Cc1ccc(OCCCOc2cccc3cccnc23)cc1C	CYP2C9 activ 2.8, CYP2C19 inh 72
N#Cc1cccc(C(c2nnnn2Cc2ccccc2)N2CCCC2)c1 (stereo not given)	CYP2C19 inh 56.3
Cc1ccc(Cl)cc1N1CCN(C(=O)C2CCN(S(=O)(=O)c3cccnc3)CC2)CC1	CYP2C9 inh 54.8, CYP2C19 inh 61.2
Cn1nc(C(F)(F)F)c(C#N)c1N1CCN(c2ccccc2F)CC1	none
COC(=O)C(NC(=O)Nc1ccccc1OC)C(C)C (stereo not given)	CYP2C19 inh 59

Assay outcomes: PubChem, several laboratories
